Shown are actives, neighbours in structure and some others; about 3% of the full set was active somewhere.
ROMK primary: modulators of human ROMK potassium channel; P48048; Tet-inducible ROMK, thallium flux fluorescence; actives lie on both sides; B-score at 10 µM; actives 2% (n = 130,000); AID 1918;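 active = signal ratio slope over the read window, or its plate-corrected B-score, at least 3 SD from the plate mean, either direction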;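 note: B-score of the F/F0 ratio slope over 7 to 12 s after thallium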
Target sequence (P48048 whole entry, looked up): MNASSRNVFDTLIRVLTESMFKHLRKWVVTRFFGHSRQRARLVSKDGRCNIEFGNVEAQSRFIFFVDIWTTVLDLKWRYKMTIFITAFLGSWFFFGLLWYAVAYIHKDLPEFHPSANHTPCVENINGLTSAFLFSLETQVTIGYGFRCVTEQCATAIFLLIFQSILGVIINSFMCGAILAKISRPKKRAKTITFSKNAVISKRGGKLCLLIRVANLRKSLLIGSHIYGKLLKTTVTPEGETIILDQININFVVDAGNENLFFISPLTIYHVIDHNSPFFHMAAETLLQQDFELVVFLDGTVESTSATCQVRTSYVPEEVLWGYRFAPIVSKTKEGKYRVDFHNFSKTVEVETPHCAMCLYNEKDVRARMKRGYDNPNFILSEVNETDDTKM
Rad51 HR inh: blocks human Rad51 in homologous recombination; inhibition, % at 10 µM; hRad51 DNA strand exchange, fluorescence dequenching; actives 0.085% (n = 200,000); Q06609;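 active = inhibition above 40% at the single screening dose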;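 note: 0% = DMSO control wells and 100% = blanks with heterologous ssDNA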
Target sequence (Q06609 whole entry, looked up): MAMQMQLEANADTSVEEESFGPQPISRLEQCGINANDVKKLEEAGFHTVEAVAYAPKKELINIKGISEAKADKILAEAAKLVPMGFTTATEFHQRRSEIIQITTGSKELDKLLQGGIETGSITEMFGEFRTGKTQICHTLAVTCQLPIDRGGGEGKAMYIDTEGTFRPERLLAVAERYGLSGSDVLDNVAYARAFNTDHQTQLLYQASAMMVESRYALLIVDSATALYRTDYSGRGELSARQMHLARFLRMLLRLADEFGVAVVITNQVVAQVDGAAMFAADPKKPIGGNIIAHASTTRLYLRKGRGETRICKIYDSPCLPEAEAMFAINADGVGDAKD
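Read-out basis: percent inhibition relative to plate controls and blanks / Assay system: human Rad51 nucleoprotein filaments preassembled on unlabelled ssDNA / Timing: filaments 15 min 37 °C, then compound 30 min / Control set: per-plate controls and blanks / Technique: fluorescence dequenching at 485/520 nm / Compound: 10 µM final, single point / Also added: Fluorescein- and BHQ1-tagged 47-mer duplex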
PKD1 inh: PKD1 (human) kinase inhibition. Q15139. actives 0.056% (n = 200,000). inhibition, % (concentration not given with the values). AID 797. PKD1 kinase fluorescence polarization assay; in the data active = inhibition above about 50%
Cl transport mod: modulates chloride dependent transport by human KCC2; B-score of Tl+ flux slope (higher = more flux/activation; lower = inhibition) at 10 µM; KCC2 cells, thallium flux FluoZin-2 fluorescence; actives 2.2% (n = 190,000);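 active = thallium flux slope and its plate-corrected score both differing from the plate sample mean at a set confidence after two filtering rounds, in either direction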;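 note: slope of fluorescence scaled to starting intensity during 10 to 20 s after thallium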
KCC2 sec1: KCC2 (human) modulation, secondary assay; shares compounds with Cl transport mod; HEK293-KCC2, thallium flux, FluoZin2 fluorescence; stronger effect = higher value; normalised thallium flux (F/F0 slope) at 10 µM; actives 15% (n = 3,700);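 active = thallium flux slope above the same plate's solvent-only control mean plus 3 SD; inconclusive = the two replicate wells disagree; inactive = no significant difference from solvent-only control wells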
KCC2 bumet counter: thallium flux persisting under bumetanide in KCC2 cells, counter-screen secondary assay; actives 49% (n = 3,700); shares compounds with Cl transport mod; AID 1714; normalized thallium flux at 10 µM; HEK293-KCC2 + bumetanide/ouabain, thallium flux FluoZin2; stronger effect = higher value;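 active = thallium entry rate above the same plate's blocked-transporter control wells by more than 3 SD; inconclusive = the two repeat wells disagree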;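 note: raw slope of fluorescence over initial fluorescence between 10 and 20 s after thallium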
KCC2 sec2: KCC2 (human) modulation, second secondary assay. actives 23% (n = 3,700). HEK293-KCC2, thallium flux FluoZin2 fluorescence; actives lie on both sides; F/F0 rise rate, 10–20 s post-thallium. normalized thallium flux at 10 µM. shares compounds with Cl transport mod;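 active = thallium flux slope more than 3 SD above or below the plate's solvent-only control mean, mostly below; inconclusive = the two repeat wells disagreed; inactive = no significant shift from solvent-only controls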;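 note: raw slope with 0.1% DMSO as baseline and bumetanide as block control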
HEK counter1: parental HEK flux effect, counter-screen. thallium flux rate (normalised fluorescence) at 10 µM. HEK293 parental cells, thallium flux FluoZin2, ouabain; baseline-ratio fluorescence slope, 10–20 s after thallium. shares compounds with Cl transport mod. actives 46% (n = 3,700);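 active = thallium flux rate significantly above the same plate's solvent-only control wells, beyond their mean plus 3 SD; inconclusive = the two replicate wells gave conflicting results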
KCC2 retest ouab: KCC2 (human) modulation, ouabain retest; raw Tl+ flux slope (below DMSO = inhibition, above = activation) at 10 µM; actives 48% (n = 3,700); AID 1717; shares compounds with Cl transport mod; HEK293-KCC2, thallium flux FluoZin2 fluorescence; bidirectional: low = inhibitor, high = activator;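 active = thallium flux slope beyond 3 SD from same-plate DMSO control mean in most replicates, usually higher, sometimes lower; inconclusive = repeat tests gave conflicting results; inactive = no significant difference from controls in most replicates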;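 note: slope of initial-normalized fluorescence between seconds 10 and 20 after thallium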
HEK293 Tl flux2: acts in parental HEK cells, second KCC2 counter-screen. shares compounds with Cl transport mod. HEK293 parental, thallium flux FluoZin-2 fluorescence slope. thallium flux slope at 10 µM. actives 33% (n = 3,700);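 active = thallium flux slope above the same plate's solvent-control mean plus 3 SD in both duplicate wells; inconclusive = duplicate wells that disagreed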;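 note: run without ouabain in cells lacking the KCC2 cotransporter; slope of fluorescence scaled to its starting value between 10 and 20 s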
* marks the source's active call; other numbers are inactive results; i = inactive; ? = inconclusive; · = not tested or not shown.

SMILES | ROMK primary | Rad51 HR inh | PKD1 inh | Cl transport mod | KCC2 sec1 | KCC2 bumet counter | KCC2 sec2 | HEK counter1 | KCC2 retest ouab | HEK293 Tl flux2
CCOC(=O)Cc1csc(NC(=O)CSc2cc(Cl)ccc2Cl)n1 | -1.9 | 3 | -12 | -1.3 | · | · | · | · | · | ·
CC(=O)c1cccc(NC(=S)NC(=O)c2ccccc2)c1 | 0.18 | · | -8 | 4.5* | 0.0065 | 0.02* | 0.032 | 0.018* | ? | 0.016*
CNC(=S)N(Cc1cc2cc(OC)c(OC)cc2[nH]c1=O)C1CCCC1 | -0.68 | 3 | 0 | -4.2* | 0.0094 | 0.0061 | 0.031 | ? | 0.019 | 0.0098
CC(C)(C)NC(=O)CN1CCN(C(=O)CCl)CC1 | -0.12 | · | 1 | 0.29 | · | · | · | · | · | ·
O=C(NC(=S)Nc1cccc([N+](=O)[O-])c1)c1ccccc1 | · | -9 | · | 12* | 0.0093 | 0.03* | 0.033 | ? | 0.024 | ?
Cc1ccc(CNc2nc(N)c([N+](=O)[O-])c(NCCO)n2)cc1 | · | 12 | · | -1.2 | · | · | · | · | · | ·
Cc1nnc(SCc2ccc([N+](=O)[O-])cc2)o1 | -0.26 | 10 | 3 | · | · | · | · | · | · | ·
FC(F)(F)c1ccc(Oc2ccc3cc(Br)ccc3c2)nc1 | · | 1 | 0 | 0.31 | · | · | · | · | · | ·
COC(=O)N/N=C/c1cc(C)n(-c2ccc(F)cc2)c1C | · | 27 | 3 | 0.32 | · | · | · | · | · | ·
O=C(c1cccc(C(F)(F)F)c1)N1CCC(O)(CS(=O)(=O)Cc2ccccc2)CC1 | · | -10 | -5 | · | · | · | · | · | · | ·
COc1ccccc1-c1ccc(SCC(=O)NCc2ccc3c(c2)OCO3)nn1 | -2.1 | -22 | -1 | -1.5 | · | · | · | · | · | ·
Cc1cccc(NC(=O)COC(=O)c2ccc3c(c2)OCO3)c1C | -1.3 | 2 | -1 | -0.18 | · | · | · | · | · | ·
Cc1cccc(NC(=S)N=Nc2c(O)[nH]c3ccccc23)c1 | -0.23 | 19 | -5 | 17* | ? | 0.032* | 0.028 | 0.015* | 0.046* | ?
CNC(=S)N/N=C(\C)c1ccc(Cl)c(Cl)c1 | -0.0074 | -2 | -5 | 6.6* | 0.0054 | 0.032* | 0.038 | 0.018* | 0.032* | 0.018*
O=C(COc1ccc(-c2ccccc2)cc1)N1CCN(C(=O)c2cccs2)CC1 | -0.8 | 27 | 2 | -0.68 | · | · | · | · | · | ·
CC(C)c1nc2sc3c(=O)[nH]c(=S)[nH]c3c2c2c1CCC2 | · | -8 | 7 | -7.9* | 0.016 | 0.0063* | ? | 0.0051* | 0.0094* | ?
CC12CCC(C(=O)Nc3nc4ccc(Br)cc4s3)(OC1=O)C2(C)C (stereo not given) | 0.17 | · | 2 | 9.7* | 0.0052 | 0.04* | ? | 0.017* | 0.035* | 0.022*
Cc1nc2cc(C(=O)OCC(=O)NC3CCS(=O)(=O)C3)ccc2n1-c1ccccc1 (stereo not given) | -0.057 | 3 | -4 | · | · | · | · | · | · | ·
CN(CC(=O)N1CCN(Cc2ccccc2)CC1)S(=O)(=O)c1cccc2nsnc12 | -0.017 | · | -5 | -3.2* | 0.0065 | 0.0044 | 0.02* | 0.0069 | 0.013* | 0.01
Cc1ccc(CN(C)C(=O)c2cc(COc3ccc(F)cc3Cl)on2)o1 | -0.74 | 1 | -4 | · | 0.007 | 0.0053 | 0.026* | 0.0072 | ? | 0.01
CN(Cc1ccccc1)C(=O)COC(=O)c1cc(NS(=O)(=O)c2cccs2)ccc1O | 0.51 | -5 | 5 | -3.5* | 0.018 | 0.0046 | 0.022* | 0.0066 | 0.014 | 0.01
N#C/C(=C\c1ccc(-c2ccc([N+](=O)[O-])cc2)o1)C(=O)Nc1nc(-c2cccs2)cs1 | · | 9 | · | 1.9 | · | · | · | · | · | ·
O=C(CN1C(=O)C2CC=CCC2C1=O)Nc1ccc(S(=O)(=O)Nc2nccs2)cc1 (stereo not given) | · | 28 | · | -0.73 | · | · | · | · | · | ·
COC(=O)c1ccc(-c2n[nH]c(=O)c3ccccc23)cc1 | · | 1 | -2 | 1.5 | · | · | · | · | · | ·
COC(=O)NCC(c1cccnc1)N1CCOCC1 (stereo not given) | · | 2 | -2 | 0.24 | · | · | · | · | · | ·
SMILES | ROMK primary | Rad51 HR inh | PKD1 inh | Cl transport mod | KCC2 sec1 | KCC2 bumet counter | KCC2 sec2 | HEK counter1 | KCC2 retest ouab | HEK293 Tl flux2
COc1ccc(N2CCN(C(=O)CSc3nc4[nH]ncc4c(=O)n3-c3cccc4ccccc34)CC2)cc1 | -0.82 | 3 | 3 | -4.4* | 0.0059 | 0.0064* | 0.026* | 0.0072 | 0.015* | 0.011
Cc1cc(CN(C)C(=O)c2cc(COc3ccc(F)cc3Cl)on2)n[nH]1 | -0.2 | -4 | -4 | -4.7* | 0.0061* | ? | ? | 0.0083 | 0.024 | 0.011
CN1C(C(=O)NCc2cccc(Br)c2)CC2Cn3c(nc4cc(Cl)c(Cl)cc43)C21 (stereo not given) | · | -8 | · | -3.4* | 0.0085 | 0.0061 | 0.033 | 0.0074 | 0.018 | 0.01
CC(=O)Nc1cccc(/C(C)=N/NC(=O)c2ccc(O)cc2)c1 | 0.015 | -3 | 6 | 0.13 | · | · | · | · | · | ·
Nc1ccc(O)c2c1C(=O)c1ccccc1C2=O | -0.49 | -8 | 32 | -1 | · | · | · | · | · | ·
Cn1nc(C(=O)OCC(=O)Nc2sccc2C(N)=O)c2ccccc2c1=O | · | · | · | -0.66 | · | · | · | · | · | ·
CN(C)c1ccc(-c2nnn(Cc3ccccc3Br)n2)cc1 | · | -2 | -2 | -4.3* | 0.0093 | 0.011* | 0.032 | ? | 0.021 | 0.01
O=C(NC1CCCC1)C1CCN(c2cnccn2)CC1 | 1.3 | -17 | 2 | -0.21 | · | · | · | · | · | ·
CC(=O)N1N=C2c3ccccc3CCC2C1c1ccc(F)cc1 (stereo not given) | · | 14 | · | -3.6* | 0.0075 | 0.0053 | 0.034 | ? | 0.016* | 0.01
CC(C)OCCCNC(=O)C1CCC(CNS(=O)(=O)c2ccc(Cl)cc2)CC1 (stereo not given) | 0.26 | · | -15 | -0.23 | · | · | · | · | · | ·
CSc1nc2c(cnn2-c2ccccc2)c(=O)n1N | -0.38 | 10 | 1 | 1.2 | · | · | · | · | · | ·
COc1ccccc1NC(=O)c1ccccc1NS(=O)(=O)c1cccs1 | -0.53 | 10 | -2 | -0.81 | · | · | · | · | · | ·
O=C(c1cc(COc2c(F)cccc2F)on1)N1CCC(c2ccncc2)CC1 | -1.7 | 12 | 4 | · | ? | 0.0084* | ? | 0.0072 | 0.019* | 0.01
